Data on two compounds can be found in paper PMC4011022 (Molecular cell, 2014).

Test [1] addresses T1, CK2α (casein kinase-2 catalytic subunit) (Homo sapiens, UniProt P68400). It counts as binding. Summed up:
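GST-tagged CK2α was expressed in E. coli and purified. Twenty μg, held on glutathione beads, was incubated overnight at 4 °C with [3H]IP6 (10–20 Ci/mmol) in 40 mM Tris pH 8.0, 150 mM NaCl, 1 mM MgCl2, 4% glycerol and 0.1% Triton. Unlabeled IP6 was added over a concentration series as competitor. Controls were buffer or GST alone. Data are mean ± SE of at least three independent experiments.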

The target in test [2] is T1, CK2α (casein kinase-2 catalytic subunit). Briefly: competition of [3H]IP6 radioligand binding to purified recombinant GST-CK2α.

pIC50: −log10 of the molar value. Like-named read-outs stand apart in the source and are kept apart here.

T1 sequence (P68400 whole entry): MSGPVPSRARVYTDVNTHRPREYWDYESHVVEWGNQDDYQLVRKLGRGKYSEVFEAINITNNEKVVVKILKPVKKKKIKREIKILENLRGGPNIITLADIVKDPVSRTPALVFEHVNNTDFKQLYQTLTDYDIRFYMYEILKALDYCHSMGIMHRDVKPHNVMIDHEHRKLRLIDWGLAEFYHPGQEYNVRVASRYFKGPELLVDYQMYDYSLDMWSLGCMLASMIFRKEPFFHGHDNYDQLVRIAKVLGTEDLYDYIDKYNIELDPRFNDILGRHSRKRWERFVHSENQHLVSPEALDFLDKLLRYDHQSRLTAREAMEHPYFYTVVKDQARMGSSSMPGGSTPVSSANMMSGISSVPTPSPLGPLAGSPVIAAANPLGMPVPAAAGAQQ

In the case of `O=P(O)(O)O[C@H]1[C@H](OP(=O)(O)O)[C@@H](OP(=O)(O)O)[C@H](OP(=O)(O)O)[C@@H](OP(=O)(O)O)[C@H]1OP(=O)(O)O` [IP6], the pIC50 in test [1] is 4.85.
Turning to `O=P(O)(O)O[C@H]1[C@@H](OP(=O)(O)O)[C@H](OP(=O)(O)O)[C@@H](OP(=O)(O)OP(=O)(O)O)[C@H](OP(=O)(O)O)[C@H]1OP(=O)(O)O` [IP7], in test [2], the negative-log IC50 (pIC50) was approximately 6.40.
